The source made the active and inactive calls. The rule behind the calls is not given here.
Experiments:
[1] = target: T1, P2Y purinoceptor 2 (Homo sapiens, UniProt P41231); test: Agonist activity at human recombinant P2Y2 receptor expressed in human 1321N1 cells using [3H]inositol as substrate assessed as [3H]inositol phosphate formation after 30 mins by liquid scintillation counting analysis; type: functional, cell-based
How it was run: (§1)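 PLC activation measured in 1321N1 human astrocytoma cells stably expressing recombinant hP2Y2, hP2Y4 or hP2Y6 receptor; potency given as EC50 or % activation.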

[2] = target: T2, P2Y purinoceptor 6 (Homo sapiens, UniProt Q15077); test: Agonist activity at human recombinant P2Y6 receptor expressed in human 1321N1 cells using [3H]inositol as substrate assessed as [3H]inositol phosphate formation after 30 mins by liquid scintillation counting analysis; type: functional, cell-based; how it was run: as §1
[3] = target: T3, P2Y purinoceptor 4 (Homo sapiens, UniProt P51582); test: Agonist activity at human recombinant P2Y4 receptor expressed in human 1321N1 cells using [3H]inositol as substrate assessed as [3H]inositol phosphate formation after 30 mins by liquid scintillation counting analysis; type: functional, cell-based; how it was run: as §1
[4] = target: T3, P2Y purinoceptor 4; test: Agonist activity at human recombinant P2Y4 receptor expressed in human 1321N1 cells using [3H]inositol as substrate assessed as [3H]inositol phosphate formation at 10 uM after 30 mins by liquid scintillation counting analysis; type: functional, cell-based; how it was run: as §1
[5] = target: T2, P2Y purinoceptor 6; test: Binding affinity to human recombinant P2Y6 receptor expressed in human 1321N1 cells at 400 nM after 60 mins by flow cytometry; type: cell-based
[6] = target: T2, P2Y purinoceptor 6; test: Agonist activity at human recombinant P2Y6 receptor expressed in human 1321N1 cells assessed as compound internalization at 2 uM after 60 mins by confocal microscopy; type: cell-based
How it was run: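 Confocal microscopy of P2Y6R-expressing 1321N1 cells after 60 min at 37 °C with 2 μM fluorescent agonist; cells without ligand served as control.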

[7] = target: T2, P2Y purinoceptor 6; test: Binding affinity to human recombinant P2Y6 receptor expressed in human 1321N1 cells assessed as compound internalization measured as the acid-insensitive fraction following acid wash at 400 nM after 60 mins by flow cytometry; type: cell-based
How it was run: (§2)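 1321N1-P2Y6R cells incubated with 400 nM fluorescent ligand at 37 °C for 60 min; nonspecific binding with 100 μM UDP; surface fraction in 0.4 M sucrose medium; internalized fraction as acid-insensitive fluorescence after 3 × 5 min acid wash (pH 3.5); fluorescence converted to MESF, nonspecific subtracted.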

[8] = target: T2, P2Y purinoceptor 6; test: Binding affinity to human recombinant P2Y6 receptor expressed in human 1321N1 cells assessed as surface bound fraction at 400 nM after 60 mins by flow cytometry in sucrose containing media; type: cell-based; how it was run: as §2
[9] = species: Homo sapiens; test: Selectivity ratio of EC50 for human recombinant P2Y4 receptor to EC50 for human recombinant P2Y6 receptor
[10] = target: T2, P2Y purinoceptor 6; test: Binding affinity to human recombinant P2Y6 receptor expressed in human 1321N1 cells at 400 nM after 60 mins by flow cytometry at 400 nM after 60 mins by flow cytometry; type: cell-based; how it was run: as §2
[11] = target: T2, P2Y purinoceptor 6; test: Binding affinity to human recombinant P2Y6 receptor expressed in human 1321N1 cells at 500 nM after 60 mins by fluorescence microscopy in presence of MRS2957; type: cell-based
How it was run: (§3)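 P2Y6R-expressing 1321N1 cells preincubated 30 min at 37 °C with 500 nM MRS2957 or MRS2578, then exposed to 500 nM fluorescent agonist for 60 min at 37 °C; imaged by fluorescence microscopy (excitation 495 nm, emission 519 nm).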

[12] = target: T2, P2Y purinoceptor 6; test: Agonist activity at human recombinant P2Y6 receptor expressed in human 1321N1 cells assessed as compound internalization at 1 uM after 60 mins by confocal microscopy in presence of sucrose; type: cell-based
How it was run: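 P2Y6R-expressing 1321N1 cells incubated with 1 μM fluorescent agonist for 60 min at 37 °C in medium containing 0.4 M sucrose; labeling imaged by confocal microscopy.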

[13] = species: Homo sapiens; test: Selectivity ratio of EC50 for human recombinant P2Y2 receptor to EC50 for human recombinant P2Y6 receptor
[14] = target: T2, P2Y purinoceptor 6; test: Binding affinity to human recombinant P2Y6 receptor expressed in human 1321N1 cells at 10 nM to 1.5 uM after 3 hrs by flow cytometry relative to control; type: cell-based
How it was run: (§4)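 Saturation labeling by flow cytometry, 10 nM to 1.5 μM fluorescent ligand, 3 h at 37 °C on 1321N1-P2Y6R cells; nonspecific binding with 100 μM UDP; autofluorescence from ligand-free cells; values as MESF.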

[15] = target: T2, P2Y purinoceptor 6; test: Binding affinity to human recombinant P2Y6 receptor expressed in human 1321N1 cells after 2 mins by flow cytometry in presence of MRS2578; type: cell-based
How it was run: (§5)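 1321N1-P2Y6R cells preincubated 30 min with known ligand (UDP 10 μM, MRS2957 0.5 μM, MRS2578 1 μM), then briefly exposed (2 min) to fluorescent agonist; labeling quantified by flow cytometry.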

[16] = target: P2Y purinoceptor 1 (Homo sapiens) (UniProt P47900); test: Binding affinity to P2Y1 receptor (unknown origin) expressed in human 1321N1 cells at 400 nM after 60 mins by flow cytometry; type: cell-based
[17] = target: T4, P2Y purinoceptor 14 (Homo sapiens) (UniProt Q15391); test: Agonist activity at human P2Y14 receptor expressed in rat C6 cells assessed as inhibition of forskolin-stimulated adenylate cyclase up to 10 uM; type: functional, cell-based
T4 sequence (whole entry): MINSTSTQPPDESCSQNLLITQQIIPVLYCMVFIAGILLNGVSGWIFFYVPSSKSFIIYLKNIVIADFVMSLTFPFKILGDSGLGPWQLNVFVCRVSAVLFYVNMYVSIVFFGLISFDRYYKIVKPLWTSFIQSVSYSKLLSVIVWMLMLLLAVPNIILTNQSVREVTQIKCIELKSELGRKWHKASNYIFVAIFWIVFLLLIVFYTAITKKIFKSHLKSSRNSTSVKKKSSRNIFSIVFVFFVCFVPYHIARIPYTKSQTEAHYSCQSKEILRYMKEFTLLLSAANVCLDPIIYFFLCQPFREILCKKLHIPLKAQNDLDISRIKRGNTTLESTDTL

[18] = target: T2, P2Y purinoceptor 6; test: Binding affinity to human recombinant P2Y6 receptor expressed in human 1321N1 cells at 10 nM to 10 uM after 60 mins by flow cytometry relative to control; type: cell-based
How it was run: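 Flow cytometry of 1321N1-P2Y6R and control 1321N1 cells after 60 min with 10 nM to 10 μM fluorescent ligand.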

[19] = target: T2, P2Y purinoceptor 6; test: Binding affinity to human recombinant P2Y6 receptor expressed in human 1321N1 cells assessed as association rate constant at 400 nM by flow cytometry; type: cell-based
How it was run: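 Flow cytometric kinetics of 400 nM fluorescent ligand binding to 1321N1-P2Y6R cells at 37 °C; nonspecific binding defined with 100 μM UDP; association rate constant k1 derived from time course.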

[20] = target: T2, P2Y purinoceptor 6; test: Binding affinity to human recombinant P2Y6 receptor expressed in human 1321N1 cells after 2 mins by flow cytometry in presence of MRS2957; type: cell-based; how it was run: as §5
[21] = target: T2, P2Y purinoceptor 6; test: Binding affinity to human recombinant P2Y6 receptor expressed in human 1321N1 cells at 500 nM after 3 hrs by flow cytometry in presence of UDP relative to control; type: cell-based; how it was run: as §4
[22] = target: T2, P2Y purinoceptor 6; test: Binding affinity to human recombinant P2Y6 receptor expressed in human 1321N1 cells at 400 nM after 3 hrs by flow cytometry; type: cell-based
How it was run: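 FCM histogram of 1321N1-P2Y6R cells after 3 h incubation with 400 nM fluorescent ligand; total, nonspecific and autofluorescence measured; three independent experiments.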

[23] = target: T2, P2Y purinoceptor 6; test: Binding affinity to human recombinant P2Y6 receptor expressed in human 1321N1 cells after 2 mins by flow cytometry in presence of UDP; type: cell-based; how it was run: as §5
[24] = target: T2, P2Y purinoceptor 6; test: Binding affinity to human recombinant P2Y6 receptor expressed in human 1321N1 cells at 500 nM after 60 mins by fluorescence microscopy in presence of MRS2578; type: cell-based; how it was run: as §3
[25] = target: T2, P2Y purinoceptor 6; test: Binding affinity to human recombinant P2Y6 receptor expressed in human 1321N1 cells at 100 nM to 1 uM by flow cytometry in presence of UDP; type: cell-based
How it was run: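 1321N1 cells with or without P2Y6R labeled with 100 nM to 1 μM Cy5 conjugate; blockade tested with 100 μM UDP; read by flow cytometry.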

[26] = target: T1, P2Y purinoceptor 2; test: Agonist activity at human recombinant P2Y2 receptor expressed in human 1321N1 cells using [3H]inositol as substrate assessed as [3H]inositol phosphate formation at 10 uM after 30 mins by liquid scintillation counting analysis; type: functional, cell-based; how it was run: as §1

T3 sequence (P51582 whole entry): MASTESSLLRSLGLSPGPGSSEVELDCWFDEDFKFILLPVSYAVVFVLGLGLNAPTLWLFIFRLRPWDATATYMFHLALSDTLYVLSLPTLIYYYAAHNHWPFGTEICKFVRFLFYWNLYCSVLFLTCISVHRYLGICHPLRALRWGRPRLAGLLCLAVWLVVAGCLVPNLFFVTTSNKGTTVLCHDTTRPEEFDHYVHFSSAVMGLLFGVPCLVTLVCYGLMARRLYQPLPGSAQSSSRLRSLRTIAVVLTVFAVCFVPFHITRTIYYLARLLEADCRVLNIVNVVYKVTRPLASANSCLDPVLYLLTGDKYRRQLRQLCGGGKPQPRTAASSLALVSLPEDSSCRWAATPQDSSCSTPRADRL
T2 sequence (Q15077 whole entry): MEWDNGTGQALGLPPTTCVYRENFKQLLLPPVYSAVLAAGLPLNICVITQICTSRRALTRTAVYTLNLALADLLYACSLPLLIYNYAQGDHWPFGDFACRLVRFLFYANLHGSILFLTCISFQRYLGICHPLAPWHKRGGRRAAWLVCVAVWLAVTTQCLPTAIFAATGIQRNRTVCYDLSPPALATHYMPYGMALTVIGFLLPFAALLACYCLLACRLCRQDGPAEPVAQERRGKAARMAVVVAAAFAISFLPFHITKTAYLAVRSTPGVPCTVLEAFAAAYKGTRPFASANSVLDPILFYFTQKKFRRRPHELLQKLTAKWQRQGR
T1 sequence (P41231 whole entry): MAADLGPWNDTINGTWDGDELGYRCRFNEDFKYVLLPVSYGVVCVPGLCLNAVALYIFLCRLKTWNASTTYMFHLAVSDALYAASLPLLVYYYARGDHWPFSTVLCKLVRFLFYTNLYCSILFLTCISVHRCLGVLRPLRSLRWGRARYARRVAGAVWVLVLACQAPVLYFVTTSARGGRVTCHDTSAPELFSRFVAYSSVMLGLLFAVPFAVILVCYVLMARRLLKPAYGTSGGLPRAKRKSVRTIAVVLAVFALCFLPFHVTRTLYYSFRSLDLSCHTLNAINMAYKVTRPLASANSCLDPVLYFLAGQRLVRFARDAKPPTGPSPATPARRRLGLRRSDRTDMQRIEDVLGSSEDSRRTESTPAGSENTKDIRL
Chain of P2Y purinoceptor 1 (Homo sapiens) (P47900 whole entry): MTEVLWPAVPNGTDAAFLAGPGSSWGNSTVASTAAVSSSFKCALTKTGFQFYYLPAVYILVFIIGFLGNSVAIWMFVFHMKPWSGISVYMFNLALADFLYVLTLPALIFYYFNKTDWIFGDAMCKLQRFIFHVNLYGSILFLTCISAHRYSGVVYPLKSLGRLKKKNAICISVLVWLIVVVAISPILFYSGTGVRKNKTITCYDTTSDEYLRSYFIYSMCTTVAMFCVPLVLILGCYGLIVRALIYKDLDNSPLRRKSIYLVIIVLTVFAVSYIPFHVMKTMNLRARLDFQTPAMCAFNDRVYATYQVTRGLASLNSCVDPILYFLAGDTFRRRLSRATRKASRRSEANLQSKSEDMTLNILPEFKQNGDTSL

| EC50 [1] [nM] | EC50 [2] [nM] | EC50 [3] [nM] | Activity [4] [%] | Compound | other results |
| --- | --- | --- | --- | --- | --- |
| 2500 | 19 | 352 | – | O=c1[nH]/c(=N\OCc2cccc(I)c2)ccn1[C@@H]1O[C@H](COP(=O)(O)OP(=O)(O)O)[C@@H](O)[C@H]1O | – |
| 1700 | 126 | 636 | – | O=c1ccn([C@@H]2O[C@H](COP(=O)(O)OP(=O)(O)OP(=O)(O)OC[C@H]3O[C@@H](n4cc/c(=N/OCc5ccccc5)[nH]c4=O)[C@H](O)[C@@H]3O)[C@@H](O)[C@H]2O)c(=O)[nH]1 | – |
| 3900 | 100 | 952 | – | C#CCCC#Cc1cccc(CO/N=c2/ccn([C@@H]3O[C@H](COP(=O)(O)OP(=O)(O)O)[C@@H](O)[C@H]3O)c(=O)[nH]2)c1 | – |
| – | 148 | – | < 50 | O=c1[nH]/c(=N\OCc2ccc(I)cc2)ccn1[C@@H]1O[C@H](COP(=O)(O)OP(=O)(O)O)[C@@H](O)[C@H]1O | – |
| – | – | – | – | O=c1[nH]/c(=N\OCc2ccccc2)ccn1[C@@H]1O[C@H](COP(=O)(O)OP(=O)(O)O)[C@@H](O)[C@H]1O | EC50 ([2]; 1321-n1): 26 nM |
| – | > 10000 | – | < 50 | C#CCCCOP(=O)(O)OP(=O)(O)OP(=O)(O)OC[C@H]1O[C@@H](n2cc/c(=N/OCc3ccccc3)[nH]c2=O)[C@H](O)[C@@H]1O | – |
| – | – | – | – | N=c1ccc2c(-c3ccc(C(=O)NCCCCCCn4cc(CCC#Cc5cccc(CO/N=c6/ccn([C@@H]7O[C@H](COP(=O)(O)O)[C@@H](O)[C@H]7O)c(=O)[nH]6)c5)nn4)cc3C(=O)O)c3ccc(N)c(S(=O)(=O)O)c3oc-2c1S(=O)(=O)O | Activity [5]: inactive |
| 2500 | 9 | – | < 50 | N=c1ccc2c(-c3ccc(C(=O)NCCCCCCn4cc(CCC#Cc5cccc(CO/N=c6/ccn([C@@H]7O[C@H](COP(=O)(O)OP(=O)(O)O)[C@@H](O)[C@H]7O)c(=O)[nH]6)c5)nn4)cc3C(=O)O)c3ccc(N)c(S(=O)(=O)O)c3oc-2c1S(=O)(=O)O | Activity [6]: Active; Activity [7]: 77%; Activity [8]: 17%; Ratio EC50 [9]: > 1100; Activity [10]: 23%; Activity [11]: inactive; Activity [12]: inactive; Ratio EC50 [13]: 280; Activity [14]: Active; Activity [15]: inactive; Activity [16]: inactive; inhibition [17]: inactive; Activity [18]: Active; K [19]: 0.019 min⁻¹; Activity [20]: inactive; Ratio [21]: 4; Activity [22]: Active; Activity [23]: inactive; Activity [24]: inactive |
| – | – | – | – | CN1/C(=C/C=C/C=C/C2=[N+](CCCCCCC(=O)NCCCCCCn3cc(CCC#Cc4cccc(CO/N=c5/ccn([C@@H]6O[C@H](COP(=O)(O)OP(=O)(O)O)[C@@H](O)[C@H]6O)c(=O)[nH]5)c4)nn3)c3ccccc3C2(C)C)C(C)(C)c2ccccc21 | Activity [25]: inactive |
| 3800 | 879 | 3300 | – | CC(=O)NCCn1cc(CCOP(=O)(O)OP(=O)(O)OP(=O)(O)OC[C@H]2O[C@@H](n3cc/c(=N/OCc4ccccc4)[nH]c3=O)[C@H](O)[C@@H]2O)nn1 | – |
| 3300 | 41 | 2200 | – | O=c1[nH]/c(=N\OCc2ccc([N+](=O)[O-])cc2)ccn1[C@@H]1O[C@H](COP(=O)(O)OP(=O)(O)O)[C@@H](O)[C@H]1O | – |
| 5200 | 32 | 7440 | – | O=c1[nH]/c(=N\OCc2ccc(Br)cc2)ccn1[C@@H]1O[C@H](COP(=O)(O)OP(=O)(O)O)[C@@H](O)[C@H]1O | – |
| – | 1750 | – | < 50 | C#CCCOP(=O)(O)OP(=O)(O)OP(=O)(O)OC[C@H]1O[C@@H](n2cc/c(=N/OCc3ccccc3)[nH]c2=O)[C@H](O)[C@@H]1O | Activity [26]: < 50% |
| 6200 | 39 | > 10000 | – | O=c1[nH]/c(=N\OCc2cccc(Br)c2)ccn1[C@@H]1O[C@H](COP(=O)(O)OP(=O)(O)O)[C@@H](O)[C@H]1O | Ratio EC50 [9]: > 260; Ratio EC50 [13]: 160 |

| Compound | EC50 [1] [nM] | EC50 [2] [nM] | EC50 [3] [nM] | Activity [4] [%] | other results |
| --- | --- | --- | --- | --- | --- |
| CO/N=c1/ccn([C@@H]2O[C@H](COP(=O)(O)OP(=O)(O)OP(=O)(O)Oc3ccc4ccccc4c3)[C@@H](O)[C@H]2O)c(=O)[nH]1 | 2900 | 731 | – | < 50 | – |

Source: ChEMBL document CHEMBL3217604, “4-Alkyloxyimino-cytosine nucleotides: tethering approaches to molecular probes for the P2Y6 receptor” (Medchemcomm, 2013)
